Columns and labels:
Cholecystokinin receptor = target: T1, Cholecystokinin receptor (Rattus norvegicus, UniProt P30551+P30553); assay type: protein assay
T1 sequence (P30551 whole entry): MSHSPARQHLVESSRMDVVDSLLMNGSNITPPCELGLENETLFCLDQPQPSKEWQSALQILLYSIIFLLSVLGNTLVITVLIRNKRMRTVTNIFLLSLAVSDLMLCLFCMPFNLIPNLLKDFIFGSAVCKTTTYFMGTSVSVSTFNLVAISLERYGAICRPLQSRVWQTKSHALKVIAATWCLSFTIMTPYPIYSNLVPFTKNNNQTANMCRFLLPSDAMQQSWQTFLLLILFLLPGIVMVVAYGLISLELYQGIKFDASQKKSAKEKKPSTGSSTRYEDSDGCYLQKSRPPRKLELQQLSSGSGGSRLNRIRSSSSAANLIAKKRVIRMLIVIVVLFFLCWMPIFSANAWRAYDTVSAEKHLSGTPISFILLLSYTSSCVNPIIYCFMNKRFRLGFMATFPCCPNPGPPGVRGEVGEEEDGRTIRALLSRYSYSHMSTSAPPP
T1 sequence (P30553 whole entry): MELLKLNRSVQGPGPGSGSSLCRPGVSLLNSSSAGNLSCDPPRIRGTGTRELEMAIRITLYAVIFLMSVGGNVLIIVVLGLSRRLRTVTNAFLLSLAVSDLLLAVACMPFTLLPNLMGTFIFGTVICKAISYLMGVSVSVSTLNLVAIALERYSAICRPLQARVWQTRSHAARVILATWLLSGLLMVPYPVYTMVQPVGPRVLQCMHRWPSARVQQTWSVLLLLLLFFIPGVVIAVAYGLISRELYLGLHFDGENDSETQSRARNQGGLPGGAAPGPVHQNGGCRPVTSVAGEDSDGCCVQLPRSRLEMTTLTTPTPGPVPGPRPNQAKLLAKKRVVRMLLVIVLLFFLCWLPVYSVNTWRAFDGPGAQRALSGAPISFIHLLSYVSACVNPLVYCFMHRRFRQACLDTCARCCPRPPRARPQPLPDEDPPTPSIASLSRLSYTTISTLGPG

[1] = target: GABA-A receptor; anion channel; assay: Displacement of [3H]diazepam from rat brain GABA-A benzodiazepine receptor
Mus musculus [2] = assay: In vivo activity on the basis of the ability to antagonize CCK-8 inhibition of charcoal meal gastric emptying in mice after oral administration; assay type: functional; settings: Stomach
Procedure, shortened: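 Oral dosing of mice (N ≥ 10/dose) 1 h before sc CCK-8 at 80 μg/kg. The charcoal meal followed CCK-8 by 5 min, with gastric emptying scored 5 min after that. ED50 was obtained by regression analysis using at least three dose levels.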

Mus musculus [3] = assay: In vivo activity on the basis of the ability to antagonize CCK-8 inhibition of charcoal meal gastric emptying in mice after intraperitoneal administration; assay type: functional; settings: Stomach, ip
Procedure, shortened: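 Mice dosed intraperitoneally 1 h before CCK-8 (80 μg/kg, sc), N ≥ 10/dose. A charcoal meal was given 5 min after CCK-8 and gastric emptying was measured 5 min later. ED50 was derived by regression from at least three dose levels.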

Rattus norvegicus = species: Rattus norvegicus; assay: Selectivity of binding to pancreatic CCK and brain benzodiazepine receptors, ratio of IC50
[4] = target: GABA-A receptor; anion channel; assay: Displacement of [3H]flunitrazepam from GABA-A benzodiazepine receptor of guinea pig brain; design: species or system Cavia porcellus

Structure (SMILES) | IC50 (Cholecystokinin receptor) | other results
O=C1Nc2ccc(Cl)cc2C(c2ccccc2)=NC1Cc1cccc2ccccc12 (stereo not drawn) | 23 µM | 
NC(=O)CN1C(=O)[C@@H](Cc2c[nH]c3ccccc23)N=C(c2ccccc2F)c2ccccc21 | 2.1 µM | 
SC1=Nc2ccc(Cl)cc2C(c2ccccc2)=N[C@@H]1Cc1c[nH]c2ccccc12 | 4.5 µM | 
CCN1C(=O)[C@@H](Cc2c[nH]c3ccccc23)N=C(c2ccccc2F)c2ccccc21 | 0.3 µM | 
CN1C[C@@H](CC2N=C(c3ccccc3)c3ccccc3N(C)C2=O)c2ccccc21 (stereo partly drawn) | 13 µM | 
O=C1Nc2ccc(Cl)cc2C(c2ccccc2)=N[C@H]1Cc1c[nH]c2ccccc12 | 32 µM | IC50 [1]: 5.6 µM; ED50 (Mus musculus [2]): > 150 mg/kg
CN1C(=O)[C@@H](Cc2cn(C(=O)c3ccc(Cl)cc3)c3ccccc23)N=C(c2ccccc2F)c2ccccc21 | 11 µM | 
O=C1Nc2ccc(Cl)cc2C(c2ccccc2)=N[C@@H]1Cc1c[nH]c2ccccc12 | 3.4 µM | IC50 [1]: > 100 µM; ED50 (Mus musculus [3]): 88 mg/kg; ED50 (Mus musculus [2]): > 300 mg/kg
O=C1Nc2ccccc2C(c2ccccc2F)=N[C@H]1Cc1c[nH]c2ccccc12 | 10.6 µM | 
O=C1[C@@H](Cc2c[nH]c3ccccc23)N=C(c2ccccc2)c2cc(Cl)ccc2N1Cc1ccccc1 | > 100 µM | 
O=C1Nc2ccc(Cl)cc2C(c2ccccc2)=N[C@@H]1Cc1ccccc1 | 80 µM | 
O=C1Nc2ccccc2C(c2ccccc2F)=N[C@@H]1Cc1c[nH]c2ccccc12 | 0.5 µM | IC50 [1]: > 100 µM; ED50 (Mus musculus [3]): 41 mg/kg; ED50 (Mus musculus [2]): 104 mg/kg
O=C1CN=C(c2ccccc2Cl)c2cc([N+](=O)[O-])ccc2N1 [CLONAZEPAM] | > 100 µM | IC50 [1]: 0.0017 µM; Ratio (Rattus norvegicus): > 58000
O=C1Nc2ccccc2C1C[C@H]1N=C(c2ccccc2)c2cc(Cl)ccc2NC1=O (stereo partly drawn) | 24 µM | 
CN1C(=O)[C@@H](Cc2cn(Cc3ccccc3)c3ccccc23)N=C(c2ccccc2)c2cc(Cl)ccc21 | ~ 150 uM | 
O=C1Nc2ccc(Cl)cc2C(c2ccccc2)=N[C@@H]1COCc1ccccc1 | 60 µM | 
O=C1Nc2ccccc2C(c2ccccc2)=N[C@@H]1Cc1c[nH]c2ccccc12 | 1.2 µM | IC50 [1]: > 100 µM; ED50 (Mus musculus [2]): > 150 mg/kg
O=C1Nc2ccccc2C(c2ccccc2)=NC1C[C@@H]1CNc2ccccc21 (stereo partly drawn) | 3.2 µM | 
O=C1Nc2ccccc2C(c2ccccc2F)=NC1c1ccsc1 (stereo not drawn) | > 100 µM | 
O=C1Nc2ccccc2C(c2ccccc2F)=NC1C[C@@H]1CNc2ccccc21 (stereo partly drawn) | 11 µM | 

Structure (SMILES) | IC50 (Cholecystokinin receptor) | other results
CCOC(=O)CN1C(=O)[C@@H](Cc2c[nH]c3ccccc23)N=C(c2ccccc2F)c2ccccc21 | 8.3 µM | 
O=C1[C@H](Cc2c[nH]c3ccccc23)N=C(c2ccccc2)c2cc(Cl)ccc2N1Cc1ccccc1 | > 100 µM | 
CC1=N[C@H](Cc2c[nH]c3ccccc23)C(=O)Nc2ccccc21 | 48 µM | IC50 [1]: > 100 µM
O=C1Nc2ccccc2C(c2ccccc2F)=NC1Cc1ccsc1 (stereo not drawn) | 33 µM | 
O=C1Nc2ccccc2C(c2ccccc2)=NC1C[C@H]1CNc2ccccc21 (stereo partly drawn) | 21 µM | 
CN1C(=O)[C@@H](Cc2cn(C)c3ccccc23)N=C(c2ccccc2F)c2ccccc21 | 0.36 µM | ED50 (Mus musculus [3]): 18 mg/kg; ED50 (Mus musculus [2]): 39 mg/kg
CC(C)C[C@@H]1N[C@H]2N(C1=O)c1ccccc1[C@@]2(O)C[C@@H]1NC(=O)c2ccccc2-n2c1nc1ccccc1c2=O [ASPERLICIN] |  | IC50 [1]: 50 µM; ED50 (Mus musculus [2]): > 300 mg/kg; Ratio (Rattus norvegicus): 0.028
O=C1Nc2ccc(Cl)cc2C(c2ccccc2)N[C@@H]1Cc1c[nH]c2ccccc12 (stereo partly drawn) | 12 µM | 
O=C1[C@@H](Cc2c[nH]c3ccccc23)N=C(c2ccccc2F)c2ccccc2N1CC(F)(F)F | 3.6 µM | 
CN1C(=O)[C@@H](Cc2cn(C)c3ccccc23)N(C(=O)c2ccc(Cl)cc2)C(c2ccccc2F)c2ccccc21 (stereo partly drawn) | > 100 µM | 
N#CCCN1C(=O)[C@@H](Cc2c[nH]c3ccccc23)N=C(c2ccccc2F)c2ccccc21 | 0.7 µM | 
CC(C)CCN1C(=O)[C@@H](Cc2c[nH]c3ccccc23)N=C(c2ccccc2F)c2ccccc21 | ~ 100 uM | 
Cc1nnc2n1-c1ccccc1C(c1ccccc1F)=N[C@@H]2Cc1c[nH]c2ccccc12 | 1.2 µM | IC50 [4]: 0.8 µM; ED50 (Mus musculus [2]): 76 mg/kg; Ratio (Rattus norvegicus): 1.5
O=C(O)CN1C(=O)[C@@H](Cc2c[nH]c3ccccc23)N=C(c2ccccc2F)c2ccccc21 | 0.3 µM | IC50 [1]: > 100 µM; ED50 (Mus musculus [2]): 42 mg/kg; Ratio (Rattus norvegicus): < 0.003
CC(C)CC(N)C(=O)N1CC(CC2N=C(c3ccccc3)c3ccccc3NC2=O)c2ccccc21.Cl (stereo not drawn) | 6.6 µM | 
CN(C)CCN1C(=O)[C@@H](Cc2c[nH]c3ccccc23)N=C(c2ccccc2F)c2ccccc21 | ~ 100 uM | 
CC(=O)N1C(Cc2cn(C)c3ccccc23)C(=O)N(C)c2ccccc2[C@@H]1c1ccccc1F (stereo partly drawn) | ~ 100 uM | 
CN1C(=O)[C@@H](Cc2c[nH]c3ccccc23)N=C(c2ccccc2F)c2ccccc21 | 0.27 µM | IC50 [4]: > 100 µM; ED50 (Mus musculus [3]): 15 mg/kg; ED50 (Mus musculus [2]): 25 mg/kg
CN1C(=O)/C(=C/c2ccsc2)N=C(c2ccccc2)c2ccccc21 | 100 µM | 
CN1C(=O)[C@@H](Cc2c[nH]c3ccccc23)N=C(c2ccccc2)c2cc(Cl)ccc21 | 1.4 µM | 

Structure (SMILES) | IC50 (Cholecystokinin receptor) | other results
O=C1Nc2ccc(Cl)cc2C(c2ccccc2)=N[C@@H]1Cc1ccc(OCc2ccccc2)cc1 | > 100 µM | 
CN1C(=O)[C@@H](Cc2cn(C)c3ccccc23)N=C(c2ccccc2)c2ccccc21 | 0.1 µM | 
O=C1Nc2ccccc2C(c2ccccc2F)=NC1C[C@H]1CNc2ccccc21 (stereo partly drawn) | 17 µM | 
O=C1Nc2ccccc2C(c2ccccc2)=NC1Cc1c[nH]c2ccc(Br)cc12 (stereo not drawn) | 2.9 µM | 
CN1C(=O)/C(=C\c2ccsc2)N=C(c2ccccc2)c2ccccc21 | 25 µM | 
CCCCCN1C(=O)[C@@H](Cc2c[nH]c3ccccc23)N=C(c2ccccc2F)c2ccccc21 | ~ 100 uM | 
O=C(O)CCN1C(=O)[C@@H](Cc2c[nH]c3ccccc23)N=C(c2ccccc2F)c2ccccc21 | 1.4 µM | 
O=C1Nc2ccc(Cl)cc2C(c2ccccc2)=NC1Cc1ccc2ccccc2c1 (stereo not drawn) | 49 µM | 
CC(C)C[C@H]1N=C(c2ccccc2)c2cc(Cl)ccc2NC1=O | 42 µM | 
O=C1[C@@H](Cc2c[nH]c3ccccc23)N=C(c2ccccc2F)c2ccccc2N1CC1CC1 | 2.2 µM | 
CN1CC(CC2N=C(c3ccccc3)c3ccccc3N(C)C2=O)c2ccccc21 (stereo not drawn) | 10 µM | 
CC(C)CC(NC(=O)OC(C)(C)C)C(=O)N1CC(CC2N=C(c3ccccc3)c3ccccc3NC2=O)c2ccccc21 (stereo not drawn) | 4.7 µM | 
O=C1Nc2ccccc2C(c2ccccc2F)=NC1Cc1c[nH]c2ccc(F)cc12 (stereo not drawn) | 1.4 µM | 
CN1C(=O)[C@@H](Cc2c[nH]c3ccccc23)N=C(c2ccccc2)c2ccccc21 | 0.3 µM | 
CN1C(=O)CN=C(c2ccccc2F)c2cc([N+](=O)[O-])ccc21 [FLUNITRAZEPAM] |  | IC50 [1]: 0.0017 µM
Fc1ccccc1C1=N[C@H](Cc2c[nH]c3ccccc23)CNc2ccccc21 | 4 µM | 
O=C1Nc2ccc(Cl)cc2C(c2ccccc2Cl)=N[C@@H]1Cc1c[nH]c2ccccc12 | 5 µM | IC50 [1]: > 180 µM; ED50 (Mus musculus [3]): 119 mg/kg; ED50 (Mus musculus [2]): > 600 mg/kg
O=C(O)c1ccccc1C1=N[C@H](Cc2c[nH]c3ccccc23)C(=O)Nc2ccccc21 | 18 µM | 
O=C1Nc2ccccc2C(c2ccccc2F)=NC1Cc1c[nH]c2cc(F)ccc12 (stereo not drawn) | 1.3 µM | 
